Only some compounds are listed: those with a hit (about 2.9% of all), similar ones and a draw of the others.
Autophagy HCS – modulators of autophagy; 190,000 compounds, 0.98% hits; calls only at 10 µM (by protocol); MEF GFP-LC3 puncta imaging; test concentration mostly 10 µM;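 active = percentage of spot-positive cells more than 3 SD above its plate mean, without a fluorescence outlier flag or 80% toxicity; inconclusive = no clear call, values can overlap the other calls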
Wee1 stabilizer – human Wee1 degradation inhibition, primary screen; P30291; HeLa Luc-Wee1K328M stability, luciferase luminescence; 100% = proteasome inhibitor MG132 effect; reporter increase, % at 5 µM; 220,000 compounds, 1.2% hits; AID 1321;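 active = activation above the mean of all tested compounds plus 3 SD, set per screening run, cut at about 8.8% in these data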;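 note: cells exposed to compound for 20 h before luminescence read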
Target sequence (P30291 whole entry K328M): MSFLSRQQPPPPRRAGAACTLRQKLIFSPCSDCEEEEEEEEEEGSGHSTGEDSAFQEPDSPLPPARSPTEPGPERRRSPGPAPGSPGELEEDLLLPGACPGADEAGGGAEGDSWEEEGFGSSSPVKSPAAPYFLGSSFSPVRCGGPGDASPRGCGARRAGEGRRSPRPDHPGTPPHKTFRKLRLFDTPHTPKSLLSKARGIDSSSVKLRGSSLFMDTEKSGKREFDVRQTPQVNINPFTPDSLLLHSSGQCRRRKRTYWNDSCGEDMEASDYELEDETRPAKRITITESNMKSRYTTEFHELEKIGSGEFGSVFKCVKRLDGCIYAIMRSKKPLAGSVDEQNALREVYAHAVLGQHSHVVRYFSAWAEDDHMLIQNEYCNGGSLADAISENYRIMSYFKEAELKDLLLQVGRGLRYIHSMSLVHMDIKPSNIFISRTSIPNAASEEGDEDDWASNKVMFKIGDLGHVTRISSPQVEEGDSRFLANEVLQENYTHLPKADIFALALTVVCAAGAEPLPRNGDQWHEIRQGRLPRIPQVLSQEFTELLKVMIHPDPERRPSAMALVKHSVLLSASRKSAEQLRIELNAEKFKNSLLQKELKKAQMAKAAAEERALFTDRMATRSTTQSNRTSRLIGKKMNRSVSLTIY
MT stabilizer – microtubule stabilizers in HeLa cells; % tubulin-high responders, % at 10 µM; AID 2205; 200,000 compounds, 0.83% hits; HeLa tubulin immunostaining HCS, 24 h; share of cells brighter than vehicle mean+2SD;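 active = plate Z-score above 3 for both tubulin-high and condensed-nucleus cell shares, with cell loss under 80%, at 10 µM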;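 note: anti alpha tubulin signal scored within the nucleus-defined area of each cell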
Insulin prom up – MIN6 insulin promoter up-regulation; 190,000 compounds, 0.3% hits; MIN6 insulin promoter-GFP reporter, high-content imaging; hits give high values; z-score at 5 µM;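 active = z-score above 3 at 5 µM with at least 500 cells counted in the well; inconclusive = wells under 500 cells, flagged as cytotoxic or low count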
bCat nuc transl – modulators of beta-catenin nuclear translocation; HeLa beta-catenin nuclear translocation, immunofluorescence imaging; nuclear translocation activity, % at 5 µM; 190,000 compounds, 0.3% hits; AID 1665;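 active = nuclear translocation activity above 50% at 5 µM, with a well cell count of 50 or more; inconclusive = wells under 50 cells across six images, flagged as toxic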;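 note: per-cell ratio of nuclear to cytoplasmic median beta-catenin stain intensity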
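assay system = human HeLa cells, endogenous beta-catenin | times = compound treatment 24 h, 37°C, 5% CO2 | detection = Anti-beta-catenin immunofluorescence on PFA-fixed, Triton-permeabilized cells, DAPI nuclei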
A number is an active result; n = inactive; u = inconclusive; x = not tested or not shown; + = active, no number.

SMILES	Autophagy HCS	Wee1 stabilizer	MT stabilizer	Insulin prom up	bCat nuc transl
Cc1cc(C)nc(NS(=O)(=O)c2ccc(NC(=O)COc3ccccc3)cc2)n1	n	n	n	n	n
N#CC(C(=O)NC1CC1)c1nc2ccccc2nc1N1CCCC1 (stereo not given)	n	n	n	n	n
C=CCOc1ccc(Br)cc1CNCCCN1CCOCC1	n	n	n	n	n
CC1CCc2cc(F)ccc2N1C(=O)c1ccc2c(c1)OCO2 (stereo not given)	+	n	n	n	x
COc1ccccc1OCC(O)CNCc1ccc2c(c1)OCO2 (stereo not given)	x	n	x	n	n
N#C/C(=C\c1ccc(OCc2cccc(C(=O)O)c2)cc1)C(=O)NCc1ccco1	x	9.2	x	n	n
CC(C)C(=O)c1cn(CC(=O)N2CCCc3ccccc32)c2ccccc12	n	n	n	x	x
COc1ccc(OC)c(NC(=O)Nc2cc(C(=O)O)ccc2C)c1	n	n	n	n	n
COc1ccccc1-c1ccc(SCc2ccccc2)nn1	n	n	n	n	n
COc1ccc2[nH]cc(CCNC(=O)C3CCCO3)c2c1 (stereo not given)	n	11	n	n	n
COc1ccc(-n2c(N)c(C(=O)NCC3CCCO3)sc2=S)cc1 (stereo not given)	n	10	n	n	x
S=C(NCCc1ccccc1)N1CCc2ccccc2C1	n	n	n	n	n
C[C@H]1CC[C@H]2C(=O)N3[C@H](c4ccccc4Br)[C@@H](C)CC[C@H]3C(=O)N2[C@@H]1c1ccccc1Br	+	n	n	n	n
Cc1ccc(Nc2nc(-c3c(C)nc4ccccn34)cs2)cc1	n	n	16.9	u	111.8
Cc1[nH][nH]c(=O)c1C(c1c(C)[nH][nH]c1=O)c1cn(Cc2ccc(Cl)c(Cl)c2)c2ccccc12	n	n	n	n	99
Cc1cc(C)n2nc(SCCCC(=O)c3ccc(F)cc3)nc2n1	n	n	n	n	n
Cc1cccnc1NC(=S)NC(=O)c1cccs1	n	12.6	n	n	n
Cc1csc2nc3cc(C(N)=O)ccc3c(=O)n12	x	x	x	x	n
COc1ccc(C(=O)C2CCCN(Cc3ccc4nonc4c3)C2)c(OC)c1 (stereo not given)	n	n	n	n	n
O=C(c1ccccc1Cl)N(Cc1ccc(Br)cc1)N1C(=O)CCCC1=O	n	n	n	n	n
CCCCNC(=O)CNC(=S)N(Cc1ccccc1F)C1CCCCC1	n	9.1	n	n	n
CCCCn1c2nc3ccccc3nc2c2c(=O)n(CCC)cnc21	n	n	n	n	n
COc1cc(SC)ccc1C(=O)Nc1ccc(C)cc1	n	n	n	n	n
Cc1ccc(C(=O)N2CCN(S(=O)(=O)c3ccc(C)c([N+](=O)[O-])c3)C2)cc1	n	n	n	n	n
N=C1C(c2ccccc2)=C(O)CN1c1cccc(S(=O)(=O)NCc2ccco2)c1	x	9.2	x	n	n
SMILES	Autophagy HCS	Wee1 stabilizer	MT stabilizer	Insulin prom up	bCat nuc transl
COc1ccc(C(=O)Nc2c(Cl)cc(Cl)cc2C(=O)NCc2ccco2)cc1	n	n	n	x	n
COCCNc1c(-c2ccc(OC)c(OC)c2)nc2ccc(Cl)cn12	n	n	n	n	n
Nc1c(C(=O)NCCN2CCOCC2)c2nc3ccccc3nc2n1-c1ccc2c(c1)OCO2	+	n	n	n	x
CCc1ccc(C(=O)NNc2ccccc2F)cc1	x	n	x	n	n
CCn1cc(C(=O)O)c(=O)c2cc(F)c(N/N=C/c3ccccc3[N+](=O)[O-])cc21	n	n	n	n	n
COc1ccc(NC(=O)CC23CC4CC(C2)CC(n2nnc(C)n2)(C4)C3)cc1	n	n	n	n	n
CCOc1ccccc1NC(=O)Nc1cccc(NC(C)=O)c1	x	n	x	n	n
CC(C)CCN1CCN(Cc2cccc(C(F)(F)F)c2)CC1CCO (stereo not given)	n	n	n	x	n
CCOC(=O)c1[nH]c(C)c(C(=O)Nc2cc(Cl)ccc2C)c1C	n	n	38	n	58
NC(=O)c1cccc(C(N)=O)n1	n	n	n	n	n
N#C/C(C(=O)c1ccccc1)=C1/SC=C(N)N1c1ccccc1	n	n	n	6	n
CC1=N/C(=C/c2cccnc2)C(=O)O1	n	n	n	n	n
O=S(=O)(c1cc(-c2nnc(-c3ccc(Br)cc3)o2)ccc1Br)N1CCCCCC1	n	n	42.6	n	n
CCOc1ccccc1NC(=O)CC1Nc2ccccc2NC1=O (stereo not given)	n	n	n	n	n
Cc1ccc(S(=O)(=O)N2CCCC2C(=O)N(C)Cc2cccs2)cc1 (stereo not given)	n	n	n	4.2	n
Oc1ccc(-c2nc(-c3ccc(O)c(O)c3)cs2)cc1	n	n	14.6	n	66.4
CCOC(=O)/C=c1\s/c(=C\c2sccc2C)c(=O)n1CC(=O)NCc1ccc(C)cc1	+	n	n	n	n
Fc1ccc(Br)cc1C1C=C(c2ccc(Br)cc2)Nc2ncnn21 (stereo not given)	n	n	49	x	n
CN(c1cccc(Cl)c1)S(=O)(=O)c1cccc(C(=O)NC2=NCCS2)c1	n	n	n	3.48	n
CN1C/C(=C/c2cccnc2)C(=O)/C(=C/c2cccnc2)C1	n	n	53	n	n
Cn1nc(-c2ccc(Cl)cc2)cc1NC(=O)CCCC(=O)O	x	n	x	x	n
Cc1[nH]n(-c2ccccc2)c(=O)c1C=Nc1cccc2cccnc12	+	n	n	n	n
Cc1ccc(NS(=O)(=O)c2cc(C(=O)N3CCCC3)ccc2C)cc1C	n	n	n	n	n
Cc1cccc(C)c1OCC(=O)Nc1ccc(N2CCOCC2)cc1	n	n	n	n	n
COc1cc(/C=N/Nc2nc3ccccc3[nH]2)ccc1O	n	n	n	n	n
SMILES	Autophagy HCS	Wee1 stabilizer	MT stabilizer	Insulin prom up	bCat nuc transl
COc1ccc(CNC(=O)C2CC(c3ccc(OC)cc3)=NO2)cc1 (stereo not given)	n	n	n	n	n
COc1cccc(OC)c1C(=O)Nc1cc(C)nn1-c1nc2ccccc2[nH]1	n	n	9.3	n	n
CC(=O)N(/C=C1\SC(=S)N(c2ccccc2)C1=O)c1ccccc1	x	10	x	n	n
Cc1cccc2cc(C#N)c(NCc3ccccc3)nc12	n	n	n	n	n
Cc1cc(C)nc(Nc2n[nH]c(-c3ccccc3C)n2)n1	+	n	n	n	n
O=C(N=Nc1c(O)[nH]c2ccccc12)c1cccc(S(=O)(=O)Nc2ccccc2Cl)c1	n	n	n	n	n
C/C(=N\NC(=O)c1cccs1)C(C)(C)C	n	n	n	n	x
CCN(CC)CCOC(=O)c1ccc(N/C=C(/C#N)c2nc(-c3ccc4c(c3)OCO4)cs2)cc1	x	n	x	n	n
Cc1cc(C(=O)NNC(=O)c2ccc(S(=O)(=O)N(C)C)cc2)c(C)o1	n	9.5	n	n	n
COc1cc2c3nnc(-c4ccc(F)cc4)c-3cn(Cc3ccccc3)c2cc1OC	+	n	n	x	n
Cn1c(NC(=O)/C=C/c2ccccc2)cc(=O)n(C)c1=O	n	8.9	n	n	n
O=C(NC1CCN(C(=S)NCCc2ccccc2)CC1)C1CC1	n	n	n	n	n
O=c1c2ccccc2nc(-c2ccccc2)n1CCN1CCOCC1	n	n	n	n	n
